Measurements: ChEMBL document CHEMBL5303300, “EUbOPEN Chemogenomics Library - Multiplex” (2023)
“And” between values parts separate entries of the source, which are not always exact repeats. Equal values may be shown once.

System: U2OS
Test: Multiplex assay against U2OS
Format: toxicity, cell-based
Details: human, number of replicates 2
Procedure, shortened: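 Values for tubulin, mitochondrial-mass and membrane-permeability phenotypes are per cents of cells with healthy nuclei. These cells were identified by CellPathfinder machine-learning gating of live cells that had been stained at seeding with Hoechst33342, BioTracker Green Microtubule Cytoskeleton Dye, MitoTracker Red and Annexin V Alexa Fluor 680 and imaged on a CQ1 microscope at 37°C and 5% CO2 after compound addition. The gating first set Hoechst high-intensity objects apart from normal cells, then split normal cells into healthy, pyknosed or fragmented nuclei, and pyknosed cells into mitotic or apoptotic.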

[1] = 12 h, 1 µM, compound concentration 1 uM
[2] = 12 h, 10 µM, compound concentration 10 uM
[3] = 24 h, 1 µM, compound concentration 1 uM
[4] = 24 h, 10 µM, compound concentration 10 uM
[5] = 48 h, 1 µM, compound concentration 1 uM
[6] = 48 h, 10 µM, compound concentration 10 uM

COc1cc(N(C)c2ccnc3ccc(C(F)(F)F)cc23)cc(OC)c1OC
Population Apoptotic (%) [1]: 75% and 100% | Population Healthy Nuclei (%) [1]: 84% and 54% | Population Hoechst High Intensity Objects (%) [1]: 0% | Population Membrane Permeable-Phenotype (%) [1]: 2% and 8% | Population Mitochondria Different-Phenotype (%) [1]: 3% and 0% | Population Mitotic Cells (%) [1]: 25% and 0% | Population Normal (%) [1]: 100% | Population Pyknosed Nuclei (%) [1]: 10% and 22% | Population Tubulin-Different-Phenotype (%) [1]: 76% and 50% | Population Apoptotic (%) [2]: 50% and 51% | Population Healthy Nuclei (%) [2]: 65% and 78% | Population Hoechst High Intensity Objects (%) [2]: 0% | Population Membrane Permeable-Phenotype (%) [2]: 10% and 4% | Population Mitochondria Different-Phenotype (%) [2]: 10% and 5% | Population Mitotic Cells (%) [2]: 50% and 48% | Population Normal (%) [2]: 100% | Population Pyknosed Nuclei (%) [2]: 6% and 16% | Population Tubulin-Different-Phenotype (%) [2]: 26% and 34% | Population Apoptotic (%) [3]: 100% and 86% | Population Fragmented Nuclei (%) [3]: 10% and 3% | Population Healthy Nuclei (%) [3]: 75% and 92% | Population Hoechst High Intensity Objects (%) [3]: 0% | Population Membrane Permeable-Phenotype (%) [3]: 0% | Population Mitochondria Different-Phenotype (%) [3]: 4% and 0% | Population Mitotic Cells (%) [3]: 0% and 13% | Population Normal (%) [3]: 100% | Population Pyknosed Nuclei (%) [3]: 14% and 4% | Population Tubulin-Different-Phenotype (%) [3]: 57% and 76% | Population Apoptotic (%) [4]: 66% and 75% | Population Healthy Nuclei (%) [4]: 65% and 79% | Population Hoechst High Intensity Objects (%) [4]: 0% | Population Membrane Permeable-Phenotype (%) [4]: 0% and 5% | Population Mitochondria Different-Phenotype (%) [4]: 14% and 9% | Population Mitotic Cells (%) [4]: 33% and 24% | Population Normal (%) [4]: 100% | Population Pyknosed Nuclei (%) [4]: 9% and 15% | Population Tubulin-Different-Phenotype (%) [4]: 47% and 45% | Population Apoptotic (%) [5]: 75% and 73% | Population Fragmented Nuclei (%) [5]: 11% and 3% | Population Healthy Nuclei (%) [5]: 80% and 90% | Population Hoechst High Intensity Objects (%) [5]: 0% | Population Membrane Permeable-Phenotype (%) [5]: 2% and 1% | Population Mitochondria Different-Phenotype (%) [5]: 2% and 0% | Population Mitotic Cells (%) [5]: 25% and 26% | Population Normal (%) [5]: 100% | Population Pyknosed Nuclei (%) [5]: 7% and 6% | Population Tubulin-Different-Phenotype (%) [5]: 76% and 84% | Population Apoptotic (%) [6]: 66% and 72% | Population Healthy Nuclei (%) [6]: 58% and 87% | Population Hoechst High Intensity Objects (%) [6]: 0% | Population Membrane Permeable-Phenotype (%) [6]: 11% and 3% | Population Mitochondria Different-Phenotype (%) [6]: 14% and 4% | Population Mitotic Cells (%) [6]: 33% and 27% | Population Normal (%) [6]: 100% | Population Pyknosed Nuclei (%) [6]: 26% and 9% | Population Tubulin-Different-Phenotype (%) [6]: 40% and 49%

CC(C)c1cc(-c2ccc(F)c3ccccc23)nc(N)n1
Population Apoptotic (%) [1]: 35% and 50% | Population Fragmented Nuclei (%) [1]: 2% and 12% | Population Healthy Nuclei (%) [1]: 88% and 81% | Population Hoechst High Intensity Objects (%) [1]: 0% | Population Membrane Permeable-Phenotype (%) [1]: 1% and 7% | Population Mitochondria Different-Phenotype (%) [1]: 0% | Population Mitotic Cells (%) [1]: 65% and 50% | Population Normal (%) [1]: 100% | Population Pyknosed Nuclei (%) [1]: 8% and 6% | Population Tubulin-Different-Phenotype (%) [1]: 88% and 44% | Population Apoptotic (%) [2]: 66% and 52% | Population Healthy Nuclei (%) [2]: 52% and 84% | Population Hoechst High Intensity Objects (%) [2]: 0% | Population Mitotic Cells (%) [2]: 33% and 48% | Population Normal (%) [2]: 100% | Population Pyknosed Nuclei (%) [2]: 15% and 10% | Population Tubulin-Different-Phenotype (%) [2]: 80% and 71% | Population Fragmented Nuclei (%) [3]: 3% and 8% | Population Healthy Nuclei (%) [3]: 86% and 82% | Population Hoechst High Intensity Objects (%) [3]: 0% | Population Membrane Permeable-Phenotype (%) [3]: 0% and 7% | Population Mitochondria Different-Phenotype (%) [3]: 0% | Population Mitotic Cells (%) [3]: 47% and 100% | Population Normal (%) [3]: 100% | Population Pyknosed Nuclei (%) [3]: 9% and 10% | Population Tubulin-Different-Phenotype (%) [3]: 89% and 41% | Population Apoptotic (%) [4]: 100% and 65% | Population Healthy Nuclei (%) [4]: 58% and 86% | Population Hoechst High Intensity Objects (%) [4]: 0% | Population Membrane Permeable-Phenotype (%) [4]: 11% and 3% | Population Mitochondria Different-Phenotype (%) [4]: 11% and 1% | Population Normal (%) [4]: 100% | Population Pyknosed Nuclei (%) [4]: 6% and 8% | Population Tubulin-Different-Phenotype (%) [4]: 55% and 72% | Population Fragmented Nuclei (%) [5]: 13% and 3% | Population Healthy Nuclei (%) [5]: 83% and 90% | Population Hoechst High Intensity Objects (%) [5]: 0% | Population Membrane Permeable-Phenotype (%) [5]: 1% and 2% | Population Mitochondria Different-Phenotype (%) [5]: 1% and 0% | Population Mitotic Cells (%) [5]: 100% and 60% | Population Normal (%) [5]: 100% | Population Pyknosed Nuclei (%) [5]: 2% and 6% | Population Tubulin-Different-Phenotype (%) [5]: 57% and 93% | Population Apoptotic (%) [6]: 83% and 59% | Population Healthy Nuclei (%) [6]: 62% and 90% | Population Hoechst High Intensity Objects (%) [6]: 0% | Population Mitotic Cells (%) [6]: 16% and 40% | Population Normal (%) [6]: 100% | Population Tubulin-Different-Phenotype (%) [6]: 60% and 84%

CC(C)S(=O)(=O)c1ccccc1Nc1nc(N[C@@H]2CCCN(CCCCCCCNC(=O)COc3cccc4c3C(=O)N(C3CCC(=O)NC3=O)C4=O)C2)ncc1Cl (stereo partly specified)
Population Apoptotic (%) [1]: 82% and 80% | Population Fragmented Nuclei (%) [1]: 14% and 8% | Population Healthy Nuclei (%) [1]: 43% and 61% | Population Hoechst High Intensity Objects (%) [1]: 0% and 1% | Population Membrane Permeable-Phenotype (%) [1]: 5% | Population Mitochondria Different-Phenotype (%) [1]: 5% and 6% | Population Mitotic Cells (%) [1]: 17% and 19% | Population Normal (%) [1]: 100% and 98% | Population Pyknosed Nuclei (%) [1]: 41% and 30% | Population Tubulin-Different-Phenotype (%) [1]: 66% and 62% | Population Apoptotic (%) [2]: 85% and 81% | Population Fragmented Nuclei (%) [2]: 11% and 7% | Population Healthy Nuclei (%) [2]: 38% and 61% | Population Hoechst High Intensity Objects (%) [2]: 0% and 5% | Population Membrane Permeable-Phenotype (%) [2]: 81% and 57% | Population Mitochondria Different-Phenotype (%) [2]: 62% and 55% | Population Mitotic Cells (%) [2]: 14% and 18% | Population Normal (%) [2]: 100% and 94% | Population Pyknosed Nuclei (%) [2]: 50% and 31% | Population Tubulin-Different-Phenotype (%) [2]: 100% and 96% | Population Apoptotic (%) [3]: 83% and 87% | Population Fragmented Nuclei (%) [3]: 24% and 14% | Population Healthy Nuclei (%) [3]: 22% and 41% | Population Hoechst High Intensity Objects (%) [3]: 0% and 2% | Population Membrane Permeable-Phenotype (%) [3]: 0% and 5% | Population Mitochondria Different-Phenotype (%) [3]: 0% and 6% | Population Mitotic Cells (%) [3]: 16% and 12% | Population Normal (%) [3]: 100% and 97% | Population Pyknosed Nuclei (%) [3]: 53% and 44% | Population Tubulin-Different-Phenotype (%) [3]: 70% and 87% | Population Apoptotic (%) [4]: 93% and 89% | Population Fragmented Nuclei (%) [4]: 21% and 10% | Population Healthy Nuclei (%) [4]: 19% and 31% | Population Hoechst High Intensity Objects (%) [4]: 0% and 8% | Population Membrane Permeable-Phenotype (%) [4]: 0% and 25% | Population Mitotic Cells (%) [4]: 6% and 10% | Population Normal (%) [4]: 100% and 91% | Population Pyknosed Nuclei (%) [4]: 59% and 58% | Population Tubulin-Different-Phenotype (%) [4]: 40% and 55% | Population Apoptotic (%) [5]: 96% and 95% | Population Healthy Nuclei (%) [5]: 22% and 28% | Population Hoechst High Intensity Objects (%) [5]: 2% and 3% | Population Mitotic Cells (%) [5]: 3% and 4% | Population Normal (%) [5]: 97% and 96% | Population Pyknosed Nuclei (%) [5]: 54% and 63% | Population Tubulin-Different-Phenotype (%) [5]: 90% and 85% | Population Apoptotic (%) [6]: 90% and 97% | Population Fragmented Nuclei (%) [6]: 8% and 22% | Population Healthy Nuclei (%) [6]: 12% and 0% | Population Hoechst High Intensity Objects (%) [6]: 9% and 2% | Population Mitotic Cells (%) [6]: 9% and 2% | Population Normal (%) [6]: 90% and 97% | Population Pyknosed Nuclei (%) [6]: 79% and 77%

CC(C)NC(=O)[C@H]1CCC[C@H]1Nc1nc(Nc2ccc(C(=O)N(C)C3CCN(C)CC3)cc2)ncc1Cl
Population Apoptotic (%) [1]: 75% and 60% | Population Fragmented Nuclei (%) [1]: 17% and 6% | Population Healthy Nuclei (%) [1]: 72% and 81% | Population Hoechst High Intensity Objects (%) [1]: 0% | Population Membrane Permeable-Phenotype (%) [1]: 0% and 2% | Population Mitochondria Different-Phenotype (%) [1]: 0% | Population Mitotic Cells (%) [1]: 25% and 40% | Population Normal (%) [1]: 100% and 99% | Population Pyknosed Nuclei (%) [1]: 10% and 12% | Population Tubulin-Different-Phenotype (%) [1]: 65% and 57% | Population Apoptotic (%) [2]: 100% and 69% | Population Healthy Nuclei (%) [2]: 65% and 73% | Population Hoechst High Intensity Objects (%) [2]: 0% | Population Membrane Permeable-Phenotype (%) [2]: 13% and 18% | Population Mitochondria Different-Phenotype (%) [2]: 0% and 15% | Population Normal (%) [2]: 100% | Population Pyknosed Nuclei (%) [2]: 8% and 20% | Population Tubulin-Different-Phenotype (%) [2]: 40% and 36% | Population Apoptotic (%) [3]: 42% and 87% | Population Fragmented Nuclei (%) [3]: 8% and 3% | Population Healthy Nuclei (%) [3]: 70% and 83% | Population Hoechst High Intensity Objects (%) [3]: 0% | Population Membrane Permeable-Phenotype (%) [3]: 4% and 1% | Population Mitochondria Different-Phenotype (%) [3]: 0% | Population Normal (%) [3]: 100% | Population Pyknosed Nuclei (%) [3]: 20% and 12% | Population Tubulin-Different-Phenotype (%) [3]: 58% and 61% | Population Apoptotic (%) [4]: 75% and 82% | Population Healthy Nuclei (%) [4]: 43% and 65% | Population Hoechst High Intensity Objects (%) [4]: 0% | Population Membrane Permeable-Phenotype (%) [4]: 15% and 13% | Population Mitochondria Different-Phenotype (%) [4]: 46% and 31% | Population Mitotic Cells (%) [4]: 25% and 17% | Population Normal (%) [4]: 100% | Population Pyknosed Nuclei (%) [4]: 13% and 28% | Population Tubulin-Different-Phenotype (%) [4]: 53% and 45% | Population Apoptotic (%) [5]: 72% and 90% | Population Fragmented Nuclei (%) [5]: 10% and 18% | Population Healthy Nuclei (%) [5]: 64% and 58% | Population Hoechst High Intensity Objects (%) [5]: 0% | Population Membrane Permeable-Phenotype (%) [5]: 5% and 0% | Population Mitochondria Different-Phenotype (%) [5]: 0% | Population Mitotic Cells (%) [5]: 27% and 10% | Population Normal (%) [5]: 99% and 100% | Population Pyknosed Nuclei (%) [5]: 24% and 23% | Population Tubulin-Different-Phenotype (%) [5]: 68% and 48% | Population Apoptotic (%) [6]: 90% and 89% | Population Hoechst High Intensity Objects (%) [6]: 0% | Population Membrane Permeable-Phenotype (%) [6]: 0% and 25% | Population Mitotic Cells (%) [6]: 10% | Population Normal (%) [6]: 100% and 99% | Population Pyknosed Nuclei (%) [6]: 38% and 51% | Population Tubulin-Different-Phenotype (%) [6]: 50% and 52%
